For series [1], the system named is HIV-1 LTR. Nature of the series: Luciferase assay in TSA treated TZM-bl cells. Format: cell-based. The following applies: TSA treatment. In outline: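 TZM-bl cells, which carry a stably integrated HIV-1 LTR-luciferase reporter, were treated with TSA for 7 days and then with test compound. Firefly luciferase activity was measured with the BrightGlo Luciferase Assay.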

Series [2] has as its system HIV-1 LTR. Nature of the series: ChIP assay on the HIV-1 LTR in TZM-bl cells. Format: cell-based. As to conditions: TSA for 7 days. In outline: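 TZM-bl cells carry an integrated HIV-1 LTR and were grown in DMEM with 10% FBS, 2mM L-glutamine and antibiotics. Cells were treated 7 days with sub-lethal TSA, then switched to complete medium and transfected with TAR-WT or control TAR-D RNA. ChIP was done on day 8 with HDAC-1 and Ago2 antibodies. Precipitated DNA was amplified with 0.1uM HIV-1 LTR primers.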

Series [3] has as its system HIV-1 in T-cells. As to conditions: ref Agbottah et al, 2005; cited from earlier work.
Series [4] has as its system HIV-1 in monocytes. As to conditions: ref Agbottah et al, 2005; cited from earlier work.
Series [5] relates to infected ACH2, J1.1, OM10.1, U1 and uninfected CEM, Jurkat T-cells, and U937 cells. Nature of the series: MTT assay on infected and uninfected cells. Format: cell-based. The following applies: 50nM and 10μM. The essentials:
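Cell viability was measured by MTT assay at 50nM and at a high drug level. Uninfected CEM, Jurkat and U937 cells were grown in RPMI 1640 with FBS, L-glutamine and penicillin/streptomycin at 37°C, 5% CO2.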
(Tetrazolium assays rely on reduction of a dye to a coloured formazan, in cell work by metabolically active cells.)

For series [6] the following is noted: cited from earlier work.
For series [7], the system named is HIV-1 LTR. Nature of the series: HIV-1 LTR-CAT assay in HCT116 WT cells. Format: cell-based. As to conditions: Flavopiridol, CR8#13, F07#13 100nM, 9AA 1000nM, 48hrs. The essentials: (§1)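 HIV-1 LTR-CAT plasmid was transfected into HCT116 cells with or without pc-Tat. Six hours later, cells were treated with DMSO or test compound and incubated 48hrs at 37°C in complete DMEM. Dicer-/- extract was used at one tenth the amount of WT extract.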

The subject of series [8] is HIV-1 (pNL4.3). Nature of the series: Reverse transcriptase assay, pNL4.3 electroporated U937 cells. In kind it is cell-based. As to conditions: Flavopiridol 200nM, 48 hours post drug treatment.
Series [9] deals with HIV-1 LTR. Briefly: HIV-1 LTR-CAT assay in HCT116 Dicer-/- cells. In kind it is cell-based. As to conditions: HCT116 Dicer-/- compared with HCT116 WT; 100nM; 48hrs. The essentials:
as §1

The text below walks through data of publication PMC2902143 (Journal of RNAi and Gene Silencing : An International …, 2010).

With `CC(/C=C/C(=O)NO)=C\[C@@H](C)C(=O)c1ccc(N(C)C)cc1` [TSA, Trichostatin-A], in series [1], the “Luciferase activity of integrated HIV-1-Luc” value is “increased Luciferase activity”. Besides, in series [2], the “Association of HDAC-1 and Ago2 with the HIV-1 LTR (ChIP)” value is on record as “association was lost”.
`CC[C@H](CO)Nc1nc(NCc2ccccc2)c2ncn(C(C)C)c2n1` [Cyc202, R-roscovitine]: in series [3], the “Inhibition of HIV-1 in T-cells” value is listed as “effective inhibitor”. In series [4], the “Inhibition of HIV-1 in monocytes” value was “not in monocytes”.
`CC[C@H](CO)Nc1nc(NCc2ccc(-c3ccccn3)cc2)c2ncn(C(C)C)c2n1` [CR8]: in series [5], the “Cell killing of uninfected cells (MTT assay)” value was “some cell killing of uninfected cells”. Further, in series [6], the “Potency relative to Cyc202” value is “roughly 25 times”.
Turning to `Nc1c2ccccc2nc2ccccc12` [9AA, 9-Aminoacridine], the “Inhibition of Tat-mediated HIV-1 LTR transcription (CAT assay)” value in series [7] is “moderate effects”.
In the case of `CN1CC[C@H](c2c(O)cc(O)c3c(=O)cc(-c4ccccc4Cl)oc23)[C@H](O)C1` [Flavopiridol], the “RT levels in supernatant” value in [8] was “able to decrease RT levels in both cell lines”. For the same compound, the “Inhibition of Tat-mediated HIV-1 LTR transcription (CAT assay)” value in series [9] was “less potent”; in [7] it was “inhibited viral transcription significantly better in cells that contained Dicer”.
